According to ChEMBL document CHEMBL2062384, “Alkyne derivatives of isocoumarins as clickable activity-based probes for serine proteases” (Bioorg Med Chem, 2012):
Calls of active or inactive are those of the source. The rule behind the calls is not given here.

What was measured:
Bos taurus [1] = organism: Bos taurus; test: Binding affinity to bovine chymotrypsin assessed as protein labeling at 2 uM measured after 15 mins by fluorescent scanning method
Outline: (§1)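 100 ng purified protease per lane; cathepsin G in 50 mM HEPES pH 7.4 with 100 mM NaCl, others in 50 mM phosphate pH 7.4. Optional 30 min pre-block (chymotrypsin 100 µM Ala-Ala-Phe-phosphonate, cathepsin G 1 mM PMSF, urokinase 100 µM DFP, elastase/trypsin 1 mM dichloroisocoumarin). Probe 2 µM, 15 min at room temperature. Then 30 min room-temperature click (25 µM TAMRA-PEG-N3, 50 µM THPTA, 1 mM CuSO4, 500 µM ascorbate), SDS-PAGE, scan ex 532/em 580 nm.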

[2] = target: T1, Cathepsin G (Homo sapiens) (UniProt P08311); test: Binding affinity to human cathepsin G assessed as protein labeling at 2 uM after 15 mins by fluorescent scanning method; outline: as §1
T1 sequence (whole entry): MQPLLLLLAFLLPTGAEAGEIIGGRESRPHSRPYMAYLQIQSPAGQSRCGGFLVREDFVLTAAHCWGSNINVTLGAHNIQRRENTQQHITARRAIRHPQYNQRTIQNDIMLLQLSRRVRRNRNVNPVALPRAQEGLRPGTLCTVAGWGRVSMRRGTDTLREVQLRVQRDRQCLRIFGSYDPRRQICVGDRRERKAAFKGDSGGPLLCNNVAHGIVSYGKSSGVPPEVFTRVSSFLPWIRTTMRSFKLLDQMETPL

Bos taurus [3] = organism: Bos taurus; test: Binding affinity to bovine chymotrypsin assessed as protein labeling at 2 uM measured after 15 mins pretreated with 100 uM Ala-Ala-Phe-diphenyl phosphonate for 30 mins before compound addition by fluorescent scanning method; outline: as §1
Rattus norvegicus [4] = organism: Rattus norvegicus; test: Binding affinity to 25 kDa Chymotrypsin in rat liver proteome assessed as protein labeling at 1 uM after 30 mins by fluorescent scanning method
Outline: (§2)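 Rat liver homogenate (70 µm strainer, 0.5% NP-40 substitute in PBS, 1 h on ice, 15,000 rpm spin), diluted to 1 mg/mL protein in 50 mM phosphate, pH 7.4; pretreated 30 min on ice with DMSO, TPCK (100 µM) or PMSF (1 mM), then IC probe. Cu(I) click with TAMRA-PEG-N3/THPTA/CuSO4/ascorbate, SDS-PAGE, fluorescence scan (ex 532/em 580 nm).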

Rattus norvegicus [5] = organism: Rattus norvegicus; test: Binding affinity to 25 kDa Chymotrypsin in rat liver proteome assessed as protein labeling at 1 uM after 30 mins pre-treated with 100 uM TPCK for 30 mins before compound addition by fluorescent scanning method; outline: as §2
Sus scrofa [6] = organism: Sus scrofa; test: Binding affinity to porcine pancreatic elastase assessed as protein labeling at 2 uM after 15 mins by fluorescent scanning method; outline: as §1
Sus scrofa [7] = organism: Sus scrofa; test: Binding affinity to porcine pancreatic elastase assessed as protein labeling at 2 uM after 15 mins pretreated with 1 mM 3,4-dichloroisocoumarin for 30 mins before compound addition by fluorescent scanning method; outline: as §1
lymphoma = test: Binding affinity to porcine pancreatic elastase assessed as protein labeling at 2 uM after 15 mins in presence of mouse EL4 lymphoma cell lysate for protease spiking by fluorescent scanning method relative to total protein content; type: cell-free; settings: Sus scrofa
Outline: (§3)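 Protease spiked into EL4 mouse lymphoma lysate (RIPA, 30 min on ice, cleared by centrifugation; 1 mg/mL protein in 50 mM phosphate pH 7.4), optionally pre-blocked (urokinase 100 µM DFP). Labeled with 2 µM probe 15 min on ice. Click on ice 30 min with TAMRA-PEG-N3, THPTA, CuSO4, ascorbate; 12% or 15% SDS-PAGE, fluorescence scan ex 532/em 580 nm.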

[8] = target: Urokinase-type plasminogen activator (Homo sapiens) (UniProt P00749); test: Binding affinity to urokinase-type plasminogen activator assessed as protein labeling at 2 uM after 15 mins by fluorescent scanning method; outline: as §1
Trypsin (Homo sapiens) = Trypsin (Homo sapiens) (UniProt P07477+P07478+P35030); test: Binding affinity to trypsin assessed as protein labeling at 2 uM after 15 mins by fluorescent scanning method; type: protein assay; outline: as §1
[9] = target: Urokinase-type plasminogen activator (Homo sapiens) (UniProt P00749); test: (§4) Binding affinity to urokinase-type plasminogen activator assessed as protein labeling at 2 uM after 15 mins in presence of mouse EL4 lymphoma cell lysate for protease spiking by fluorescent scanning method relative to total protein content; type: cell-free; outline: as §3
[10] = target: Urokinase-type plasminogen activator (Homo sapiens) (UniProt P00749); test: as §4, with “mins pretreated with 100 uM DFP for 30 mins before compound addition” for “mins”; type: cell-free; outline: as §3
[11] = target: Urokinase-type plasminogen activator (Homo sapiens) (UniProt P00749); test: Binding affinity to urokinase-type plasminogen activator assessed as protein labeling at 2 uM after 15 mins pretreated with 100 uM DFP for 30 mins before compound addition by fluorescent scanning method; outline: as §1
Rattus norvegicus [12] = organism: Rattus norvegicus; test: Binding affinity to 26 kDa Chymotrypsin in rat liver proteome assessed as protein labeling at 1 uM after 30 mins by fluorescent scanning method; outline: as §2
Rattus norvegicus [13] = organism: Rattus norvegicus; test: Binding affinity to 26 kDa Chymotrypsin in rat liver proteome assessed as protein labeling at 1 uM after 30 mins pre-treated with 100 uM TPCK for 30 mins before compound addition by fluorescent scanning method; outline: as §2
Rattus norvegicus [14] = organism: Rattus norvegicus; test: Binding affinity to 50 kDa Serine protease band in rat liver proteome assessed as protein labeling at 1 uM after 30 mins by fluorescent scanning method; settings: 0.5 uM, in the assay text read “at 0.5 uM” for “at 1 uM”; outline: as §2
Rattus norvegicus [15] = organism: Rattus norvegicus; test: Binding affinity to 50 kDa Serine protease band in rat liver proteome assessed as protein labeling at 1 uM after 30 mins pre-treated with 100 uM TPCK for 30 mins before compound addition by fluorescent scanning method; settings: 0.5 uM, in the assay text read “at 0.5 uM” for “at 1 uM”; outline: as §2
Rattus norvegicus [16] = organism: Rattus norvegicus; test: Binding affinity to 50 kDa Serine protease band in rat liver proteome assessed as protein labeling at 1 uM after 30 mins pre-treated with serin eprotease inhibitor PMSF for 30 mins before compound addition by fluorescent scanning method; settings: 0.5 uM, in the assay text read “at 0.5 uM” for “at 1 uM”; outline: as §2
[17] = target: T1, Cathepsin G (Homo sapiens); test: Binding affinity to human cathepsin G assessed as protein labeling at 2 uM after 15 mins in presence of mouse EL4 lymphoma cell lysate for protease spiking by fluorescent scanning method relative to total protein content; type: cell-free; outline: as §3

Row | SMILES | Activity (Bos taurus [1]) | Activity [2] | Activity (Bos taurus [3]) | Activity (Sus scrofa [6]) | Activity (Sus scrofa [7]) | Activity [8] | Activity (Trypsin (Homo sapiens)) | Activity [11] | other results
1 | C#CCCOc1oc(=O)c2cc(NC(=O)c3ccccc3)ccc2c1Cl | Active | Active | inactive | – | – | – | – | – | Activity (Rattus norvegicus [4]): Active; Activity (Rattus norvegicus [5]): inactive
2 | C#CCCOc1oc(=O)c2ccccc2c1Cl | Active | Active | inactive | Active | – | Active | Active | inactive | Activity (Rattus norvegicus [12]): Active; Activity (Rattus norvegicus [13]): inactive
3 | C#CCCOc1oc(=O)c2cc([N+](=O)[O-])ccc2c1Cl | Active | – | inactive | Active | Active | Active | Active | inactive | –
4 | C#CCCC(=O)Nc1ccc2c(Cl)c(OCCc3ccccc3)oc(=O)c2c1 | Active | – | inactive | – | – | – | – | – | –
5 | C#CCCOc1oc(=O)c2cc(N)ccc2c1Cl | Active | Active | inactive | Active | Active | Active | Active | inactive | Activity (Rattus norvegicus [14]): Active; Activity (Rattus norvegicus [15]): Active; Activity (Rattus norvegicus [16]): inactive; Activity [17]: 0.03%

Further lines, with some results ahead:

Row | Activity (Bos taurus [1]) | Activity [2] | Activity (Bos taurus [3]) | Activity (Sus scrofa [6]) | Activity (Sus scrofa [7]) | Activity [8] | Activity (Trypsin (Homo sapiens)) | Activity [11] | SMILES | other results
6 | Active | Active | inactive | Active | inactive | – | – | – | C#CCCC(=O)Nc1ccc2c(Cl)c(OC)oc(=O)c2c1 | Activity (lymphoma): 0.007%
7 | Active | – | inactive | – | – | Active | Active | – | C#CCCC(=O)Nc1ccc2c(Cl)c(OCCSC(=N)N)oc(=O)c2c1 | –
8 | Active | – | inactive | Active | inactive | Active | Active | – | C#CCCOc1oc(=O)c2cc(NC(=O)CNC(=N)N)ccc2c1Cl | Activity [9]: 0.03%; Activity [10]: Active
9 | Active | Active | inactive | Active | inactive | – | – | – | C#CCCC(=O)Nc1ccc2c(Cl)c(OCCBr)oc(=O)c2c1 | –
10 | Active | – | inactive | – | – | Active | Active | – | C#CCCOc1oc(=O)c2cc(NC(=O)CN)ccc2c1Cl | –
